This note sets out measurements from ChEMBL document CHEMBL4052594, “Discovery of Pyrrolidine-Containing GPR40 Agonists: Stereochemistry Effects a Change in Binding Mode” (J Med Chem, 2017).

The target of series [1] is T1, Free fatty acid receptor 1 (Homo sapiens, UniProt O14842). Put plainly: Agonist activity at human GPR40 expressed in CHO-A12 cells assessed as increase in intracellular calcium flux measured for 100 secs by FLIPR assay. The class given is functional, cell-based. For orientation: Calcium assays in cells follow changes in intracellular calcium, usually with a dye or a luminescent sensor.

For series [2], the system named is Mus musculus. Put plainly: Antidiabetic activity in C57BL/6J mouse assessed as change in plasma glucose AUC (0 to 120 mins) at 1 mg/kg, po administered 1 hr prior to glucose challenge by oral glucose tolerance test. The class given is functional. In a few lines: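 C57BL/6J mice dosed orally at 0.3 or 1 mg/kg 1 h before an oral glucose bolus. Plasma glucose sampled at -60, -20, 0, 20, 40, 60 and 120 min; glucose AUC0-120 expressed relative to vehicle.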

The target of series [3] is T1, Free fatty acid receptor 1. Put plainly: Potentiation of DHA-induced agonist activity at human GPR40 inducibly expressed in HEK293 cells assessed as increase in intracellular calcium flux at agonism EC50 measured for 100 secs by FLIPR assay. The format is functional, cell-based.
Series [4] addresses T1, Free fatty acid receptor 1. Kind of series: Potentiation of DHA-induced agonist activity at human GPR40 inducibly expressed in HEK293 cells assessed as increase in intracellular calcium flux at 10 nM measured for 100 secs by FLIPR assay. The format is functional, cell-based. In a few lines:
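Ca2+ FLIPR concentration-response to DHA in inducible hGPR40 cells, alone or with fixed added test compound (3 nM or 10 nM); curve shift assessed.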

In series [5] the target is T2, Free fatty acid receptor 1 (Mus musculus, UniProt Q76JU9). Kind of series: (§1) Agonist activity at GPR40 in mouse STC1 cells assessed as induction of GLP-1 secretion measured after 1 hr by HTRF assay. The class given is cell-based. (In general: Time-resolved FRET reads energy transfer from a long-lived donor to a nearby acceptor.)
Series [6] has as its target Free fatty acid receptor 1 (Mus musculus) (UniProt Q76JU9). Put plainly: Intrinsic activity at mouse GPR40 expressed in CHO-A12 cells assessed as increase in intracellular calcium flux at 8.3 uM measured for 100 secs by FLIPR assay […]. The format is functional, cell-based.
For series [7], the target named is T1, Free fatty acid receptor 1. Put plainly: Agonist activity at human GPR40 transfected in HEK293 cells assessed as induction of cAMP accumulation incubated for 30 to 45 mins by HTRF assay. The class given is functional, cell-based. For orientation: cAMP levels reflect the balance of adenylyl cyclase and phosphodiesterase activity.
Series [8] addresses T1, Free fatty acid receptor 1. Kind of series: Binding affinity to human GPR40 expressed in HEK293 cell membranes after 1 hr by radioligand displacement based scintillation counting method. In a few lines: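 Binding of human GPR40 measured as Ki against a radioligand. Mean of at least two runs. Displacement of the label appears as a negative slope and potentiation as a positive one.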

For series [9], the target named is T2, Free fatty acid receptor 1. Put plainly: Agonist activity at mouse GPR40 expressed in CHO-A12 cells assessed as increase in intracellular calcium flux measured for 100 secs by FLIPR assay. The format is functional, cell-based.
Series [10] has as its target T1, Free fatty acid receptor 1. Kind of series: Intrinsic activity at human GPR40 transfected in HEK293 cells assessed as induction of cAMP accumulation at 16.7 uM incubated for 30 to 45 mins by HTRF assay relative to […]. The format is functional, cell-based.
Series [11] concerns the target Free fatty acid receptor 1 (Mus musculus) (UniProt Q76JU9). The series is described as §1. The format is cell-based.
The nature of series [12]: AUC (0 to 4 hrs) in C57BL/6J mouse at 10 mg/kg, po. The class given is ADME, organism-based. The arrangement: time < 4 hr, dose 10 mg/kg, route oral. The conditions noted are these: in vivo.
The nature of series [13]: Cmax in C57BL/6J mouse at 10 mg/kg, po. The format is ADME, organism-based. The arrangement: dose 10 mg/kg, route oral. The note with it: in vivo.
Series [14] deals with T1, Free fatty acid receptor 1. Put plainly: Partial agonist activity at human GPR40 inducibly expressed in HEK293 cells assessed as increase in intracellular calcium flux measured for 100 secs by FLIPR assay. The format is functional, cell-based.
Series [15] concerns Mus musculus. Put plainly: Antidiabetic activity in C57BL/6J mouse assessed as reduction of plasma glucose excursion at 10 to 100 mg/kg, po pretreated for 1 hr followed by glucose challenge measured up to 120 mins by iGTT. The class given is functional, organism-based.
The target in series [16] is T3, Peroxisome proliferator-activated receptor gamma (Homo sapiens, UniProt P37231).
T3 sequence (P37231 whole entry): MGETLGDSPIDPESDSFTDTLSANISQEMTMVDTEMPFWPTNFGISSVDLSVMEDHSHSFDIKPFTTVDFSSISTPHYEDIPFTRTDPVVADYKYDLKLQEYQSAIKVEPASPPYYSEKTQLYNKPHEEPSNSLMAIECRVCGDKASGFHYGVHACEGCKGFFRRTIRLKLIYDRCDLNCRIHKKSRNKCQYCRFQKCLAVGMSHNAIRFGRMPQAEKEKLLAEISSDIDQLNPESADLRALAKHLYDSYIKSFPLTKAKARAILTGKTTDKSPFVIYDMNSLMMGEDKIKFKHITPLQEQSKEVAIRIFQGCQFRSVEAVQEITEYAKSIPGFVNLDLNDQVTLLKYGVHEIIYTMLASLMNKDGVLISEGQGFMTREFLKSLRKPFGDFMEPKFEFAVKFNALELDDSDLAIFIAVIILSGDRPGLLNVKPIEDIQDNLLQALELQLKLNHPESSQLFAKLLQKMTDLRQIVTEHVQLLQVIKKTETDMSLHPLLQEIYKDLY
Put plainly: Transactivation of human Gal4 fused PPARgamma-LBD expressed in HEK293 cells after 18 hrs by luciferase reporter gene assay. The format is cell-based. In a few lines: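 Gal4 gene reporter transactivation assay for PPARγ; EC50 and Ymax reported.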

A further series addresses T4, PPARgamma (Homo sapiens, UniProt P37231).
T4 sequence (P37231 whole entry): T3 sequence (P37231 whole entry)
Kind of series: Transactivation of human Gal4 fused PPARgamma-LBD expressed in HEK293 cells at 4.8 uM after 18 hrs by luciferase reporter gene assay relative to […]. The format is cell-based. The note with it: HEK293 cells expressing Gal4-fused human PPARgamma-LBD.

For series [17], the target named is T1, Free fatty acid receptor 1. Kind of series: Agonist activity at human GPR40 inducibly expressed in HEK293 cells assessed as increase in intracellular calcium flux measured for 100 secs by FLIPR assay. The class given is functional, cell-based.
In series [18] the target is Free fatty acid receptor 1 (Mus musculus) (UniProt Q76JU9). Kind of series: Agonist activity at mouse GPR40 inducibly expressed in HEK293 cells assessed as increase in intracellular calcium flux measured for 100 secs by FLIPR assay. The format is functional, cell-based.

Active and inactive are the calls of the source. The calls are words filed in the database; no cut-off is given here. A value given as a limit tells only on which side of the number the result lay.

T2 sequence (Q76JU9 whole entry): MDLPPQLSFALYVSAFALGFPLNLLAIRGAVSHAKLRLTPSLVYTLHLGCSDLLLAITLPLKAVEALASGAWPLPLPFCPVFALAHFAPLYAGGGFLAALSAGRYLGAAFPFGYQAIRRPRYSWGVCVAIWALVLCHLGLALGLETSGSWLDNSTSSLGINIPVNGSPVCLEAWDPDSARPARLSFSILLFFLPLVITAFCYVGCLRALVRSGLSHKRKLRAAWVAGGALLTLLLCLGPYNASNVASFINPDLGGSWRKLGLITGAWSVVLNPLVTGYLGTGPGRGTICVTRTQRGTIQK
Free fatty acid receptor 1 (Mus musculus), sequence (Q76JU9 whole entry): as above
T1 sequence (O14842 whole entry): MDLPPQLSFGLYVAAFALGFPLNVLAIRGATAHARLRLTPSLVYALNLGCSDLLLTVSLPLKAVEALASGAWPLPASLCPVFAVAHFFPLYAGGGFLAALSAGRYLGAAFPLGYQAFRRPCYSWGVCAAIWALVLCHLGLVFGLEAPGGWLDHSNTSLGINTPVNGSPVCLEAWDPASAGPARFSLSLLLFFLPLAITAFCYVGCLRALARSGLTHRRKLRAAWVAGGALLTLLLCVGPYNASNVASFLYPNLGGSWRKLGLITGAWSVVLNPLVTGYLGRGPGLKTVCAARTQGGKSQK

On to `COc1ccc(F)c(-c2ccc(Cc3ccc(N4C[C@@H](C(F)(F)F)C[C@H]4CC(=O)O)cc3)c(C)c2)c1`, for which the EC50 (usually the concentration that produces a half-maximal response) in [1] is 0.49 µM; in [5], 3.2 µM; in series [7], 2.4 µM; in series [9] it was 2.4 µM. In addition, the outcome (in the series on Mus musculus [2]; in series [3]; in series [4]) was inactive. Also, the Intrinsic activity in [6] was determined as 46%; in series [10], 28%. For the same compound, the Ki (as a rule, the equilibrium dissociation constant of an inhibitor or competing ligand from its target) in series [8] came out at 0.045 µM.
With `Cc1ccccc1Oc1ccc(N2C[C@@H](C(F)(F)F)C[C@H]2CC(=O)O)cc1`, the figures for the EC50 in series [1], in series [7] and in [9] were 0.073 µM, greater than 20 µM and 0.33 µM, respectively. Further, the outcome (in series [11]; in the series on Mus musculus [15]) was inactive. Besides, the Intrinsic activity in series [6] came out at 84%; in series [10], 5%. Moreover, the AUC(0-t) (usually the area under the concentration-time curve up to a stated or last time point) at 4 h in series [12] amounted to 7 µM·h. For the same compound, the Ki in series [8] lay in the range of 0.035 to 0.039 µM. For the same compound, the Cmax (as a rule, the maximum level reached in the sampled fluid or tissue) in series [13] amounted to 4.7 µM. Further, the result in [14] was Active.
As for `Cc1ccccc1Oc1ccc(N2CCC[C@H]2CC(=O)O)cc1`, the EC50 in series [1] was found to be 0.074 µM; in series [16], 32 µM; in series [9] it was 5.6 µM. In series [6], the Intrinsic activity is 69%. For the same compound, the Ki in series [8] came to 4.4 µM. Moreover, at PPARgamma, the Emax (usually the maximal effect, on the per cent scale that the assay sets) at 18 h, 4.8 µM worked out at 27%.
In the case of `COc1ccc(F)c(-c2ccc(Cc3ccc(N4CC(C(F)(F)F)CC4CC(=O)O)cc3)c(C)c2)c1` (mixture of isomers), the outcome in [17] and in series [18] was Active.
